Test results as given in ChEMBL document CHEMBL4732101, “Novel quinolone-based potent and selective HDAC6 inhibitors: Synthesis, molecular modeling studies and biological investigation” (Eur J Med Chem, 2021).

Columns and labels:
[1] = target: T1, Protein deacetylase HDAC6 (Homo sapiens, UniProt Q9UBN7); experiment: Inhibition of recombinant human full length N-terminal GST-tagged HDAC6 expressed in baculovirus infected Sf9 cells using Z-(Ac)Lys-AMC as substrate measured after 90 mins by fluorescence assay
T1 sequence (Q9UBN7 whole entry): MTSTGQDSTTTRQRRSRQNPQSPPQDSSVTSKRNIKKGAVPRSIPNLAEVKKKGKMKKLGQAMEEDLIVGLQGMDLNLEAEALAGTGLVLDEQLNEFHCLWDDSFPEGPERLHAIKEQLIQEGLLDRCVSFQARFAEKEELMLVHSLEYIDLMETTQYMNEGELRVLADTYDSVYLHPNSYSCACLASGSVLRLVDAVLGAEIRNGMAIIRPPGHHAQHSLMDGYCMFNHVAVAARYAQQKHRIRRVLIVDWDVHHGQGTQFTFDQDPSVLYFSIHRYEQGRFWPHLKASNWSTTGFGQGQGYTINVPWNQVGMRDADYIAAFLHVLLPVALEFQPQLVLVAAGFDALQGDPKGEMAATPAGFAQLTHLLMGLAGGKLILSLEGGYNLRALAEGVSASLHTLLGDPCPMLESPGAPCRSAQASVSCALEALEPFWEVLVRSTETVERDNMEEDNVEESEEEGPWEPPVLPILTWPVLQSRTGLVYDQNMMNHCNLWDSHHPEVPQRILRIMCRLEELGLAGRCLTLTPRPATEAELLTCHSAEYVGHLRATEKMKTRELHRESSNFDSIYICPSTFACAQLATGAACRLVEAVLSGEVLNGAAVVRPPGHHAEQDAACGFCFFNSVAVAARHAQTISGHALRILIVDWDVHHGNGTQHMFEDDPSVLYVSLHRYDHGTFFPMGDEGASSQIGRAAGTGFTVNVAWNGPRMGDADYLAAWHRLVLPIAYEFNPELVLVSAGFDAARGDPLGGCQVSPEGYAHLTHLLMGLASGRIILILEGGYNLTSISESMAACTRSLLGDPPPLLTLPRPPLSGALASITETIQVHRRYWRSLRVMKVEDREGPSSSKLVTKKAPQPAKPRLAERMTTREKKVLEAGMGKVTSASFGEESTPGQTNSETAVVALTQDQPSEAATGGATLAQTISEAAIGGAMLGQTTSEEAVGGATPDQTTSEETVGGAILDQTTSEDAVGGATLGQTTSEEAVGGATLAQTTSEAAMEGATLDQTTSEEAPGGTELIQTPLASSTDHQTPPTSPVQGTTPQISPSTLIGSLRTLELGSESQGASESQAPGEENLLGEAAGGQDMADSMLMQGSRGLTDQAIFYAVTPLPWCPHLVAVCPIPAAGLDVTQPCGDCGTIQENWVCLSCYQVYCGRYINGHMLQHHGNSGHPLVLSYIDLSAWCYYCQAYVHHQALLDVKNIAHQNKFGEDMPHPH

Histone deacetylase 1 = Histone deacetylase 1 (Homo sapiens, UniProt Q13547); experiment: Inhibition of recombinant human C-terminal FLAG/His-tagged HDAC1 (1 to 482 residues) expressed in Sf9 insect cells using Z-(Ac)Lys-AMC as substrate measured after 90 mins by fluorescence assay
Histone deacetylase 1, sequence (Q13547 whole entry, the tested form may be a part): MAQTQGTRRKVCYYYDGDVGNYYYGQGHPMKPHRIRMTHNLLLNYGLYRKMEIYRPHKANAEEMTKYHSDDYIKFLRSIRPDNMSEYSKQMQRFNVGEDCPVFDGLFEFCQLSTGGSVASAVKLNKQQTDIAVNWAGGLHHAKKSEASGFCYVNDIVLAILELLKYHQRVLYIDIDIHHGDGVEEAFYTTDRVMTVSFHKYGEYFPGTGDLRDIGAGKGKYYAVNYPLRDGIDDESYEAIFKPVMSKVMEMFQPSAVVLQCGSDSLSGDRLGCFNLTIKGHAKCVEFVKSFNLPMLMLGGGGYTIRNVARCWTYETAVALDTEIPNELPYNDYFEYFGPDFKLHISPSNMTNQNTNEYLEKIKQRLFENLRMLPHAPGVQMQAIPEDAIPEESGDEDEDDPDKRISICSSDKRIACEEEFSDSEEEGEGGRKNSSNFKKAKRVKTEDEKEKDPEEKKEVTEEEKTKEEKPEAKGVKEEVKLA
Outline: (§1)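 Incubated with inhibitor in DMSO and fluorogenic substrate Z-(Ac)Lys-AMC (126 µM, as added) for 90 min at 37 °C. Stopped with trichostatin A plus trypsin for 30 min at 37 °C; fluorescence read at ex 390/em 460 nm.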

[2] = target: T2, HDAC1 (histone deacetylase 1) (Homo sapiens, UniProt Q13547); experiment: Inhibition of recombinant human C-terminal FLAG/His-tagged HDAC1 (1 to 482 residues) expressed in Sf9 insect cells at 1 uM using Z-(Ac)Lys-AMC as substrate measured after 90 mins by fluorescence assay relative to control; details: probe Z-(Ac)Lys-AMC; outline: as §1
T2 sequence (Q13547 whole entry, the tested form may be a part): as above

[3] = target: T2, HDAC1 (histone deacetylase 1); experiment: Inhibition of recombinant human C-terminal FLAG/His-tagged HDAC1 (1 to 482 residues) expressed in Sf9 insect cells at 50 uM using Z-(Ac)Lys-AMC as substrate measured after 90 mins by fluorescence assay relative to control; details: probe Z-(Ac)Lys-AMC; outline: as §1
[4] = target: T2, HDAC1 (histone deacetylase 1); experiment: Inhibition of recombinant human C-terminal FLAG/His-tagged HDAC1 (1 to 482 residues) expressed in Sf9 insect cells at 10 uM using Z-(Ac)Lys-AMC as substrate measured after 90 mins by fluorescence assay relative to control; details: probe Z-(Ac)Lys-AMC; outline: as §1
[5] = target: T2, HDAC1 (histone deacetylase 1); experiment: Inhibition of recombinant human C-terminal FLAG/His-tagged HDAC1 (1 to 482 residues) expressed in Sf9 insect cells at 25 uM using Z-(Ac)Lys-AMC as substrate measured after 90 mins by fluorescence assay relative to control; details: probe Z-(Ac)Lys-AMC; outline: as §1
[6] = Mutagenicity in Salmonella typhimurium TA98 at 5 to 230 uM measured after 90 mins in presence of rat liver S9 fraction by Ames test; type: toxicity, subcellular; details: salmonella enterica subsp. enterica serovar typhimurium, s9, 1.5 h, dose 5-230 µM
[7] = Mutagenicity in Salmonella typhimurium TA98 at 5 to 230 uM measured after 90 mins in absence of rat liver S9 fraction by Ames test; type: toxicity; details: salmonella enterica subsp. enterica serovar typhimurium, 1.5 h, dose 5-230 µM
[8] = Mutagenicity in Salmonella typhimurium TA100 at 5 to 230 uM measured after 90 mins in absence of rat liver S9 fraction by Ames test; type: toxicity; details: salmonella enterica subsp. enterica serovar typhimurium, s9, 1.5 h, dose 5-230 µM
NIH3T3 = experiment: Cytotoxicity against mouse NIH/3T3 cells assessed as reduction in cell viability after 24 hrs by neutral red uptake assay; type: cell-based; details: NIH3T3, 24 h
Outline: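 NIH3T3 fibroblasts seeded at 5 x 10^4 per well and cultured 24 h at 37 °C, 5% CO2. DMSO-solubilized samples added at 8 to 160 µM for 24 h; medium as negative control. Neutral Red medium applied 3 h, dye desorbed in acetic acid/ethanol, absorbance read at 540 nm. Three experiments, six replicates per concentration; viability normalized to % control.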

[9] = Mutagenicity in Salmonella typhimurium TA100 at 5 to 230 uM measured after 90 mins in presence of rat liver S9 fraction by Ames test; type: toxicity, subcellular; details: salmonella enterica subsp. enterica serovar typhimurium, s9, 1.5 h, dose 5-230 µM
Histone deacetylase 8 = target: T3, Histone deacetylase 8 (Homo sapiens, UniProt Q9BY41); experiment: Inhibition of recombinant human HDAC8 using Fluor-de-Lys as substrate measured after 1 hr by fluorescence assay
T3 sequence (Q9BY41 whole entry): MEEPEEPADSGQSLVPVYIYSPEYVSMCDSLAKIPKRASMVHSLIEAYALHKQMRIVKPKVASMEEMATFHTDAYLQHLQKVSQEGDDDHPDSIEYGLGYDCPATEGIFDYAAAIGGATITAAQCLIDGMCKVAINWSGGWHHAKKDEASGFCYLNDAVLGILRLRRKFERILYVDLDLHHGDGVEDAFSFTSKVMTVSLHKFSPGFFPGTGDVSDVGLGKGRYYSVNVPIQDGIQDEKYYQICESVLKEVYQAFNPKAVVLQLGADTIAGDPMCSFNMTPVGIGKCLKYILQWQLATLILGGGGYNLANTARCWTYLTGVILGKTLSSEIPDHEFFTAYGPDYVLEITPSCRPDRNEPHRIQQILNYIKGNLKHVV

Row | SMILES | IC50 [1] [nM] | IC50 (Histone deacetylase 1) [µM] | inhibition at 1.5 h, 1 µM [2] [%] | inhibition at 1.5 h, 50 µM [3] [%] | inhibition at 1.5 h, 10 µM [4] [%] | inhibition at 1.5 h, 25 µM [5] [%] | also measured
1 | O=C(NO)c1ccc(Cn2c(=O)c(O)c(-c3cccnc3)c3ccccc32)cc1 | 296 |  | < 10 | 96 | 36 | 82 | 
2 | Cn1c(=O)c(OCc2ccc(C(=O)NO)cc2)c(-c2ccccc2)c2ccccc21 | 519 |  | < 10 | 80 | 26 | 46 | 
3 | O=C(NO)c1ccc(COc2c(-c3ccccc3)c3ccccc3n(C3CCN(Cc4ccccc4)CC3)c2=O)cc1 | 870 |  | < 10 | 79 | 46 | 67 | 
4 | O=C(NO)c1ccc(Cn2c(=O)c(O)c(-c3ccccc3)c3ccccc32)cc1 | 308 | 11 |  |  |  |  | 

The next compounds have a lower IC50 [1] than those just listed; values first:

Row | IC50 [1] [nM] | IC50 (Histone deacetylase 1) [µM] | inhibition at 1.5 h, 1 µM [2] [%] | inhibition at 1.5 h, 50 µM [3] [%] | inhibition at 1.5 h, 10 µM [4] [%] | inhibition at 1.5 h, 25 µM [5] [%] | SMILES | also measured
5 | 82.3 | 6.1 |  |  |  |  | C#CCn1c(=O)c(OCc2ccc(C(=O)NO)cc2)c(-c2ccccc2)c2ccccc21 | 
6 | 45.3 | 1.7 |  |  |  |  | O=C(NO)c1ccc(COc2c(-c3cccnc3)c3ccccc3n(Cc3ccncc3)c2=O)cc1 | 
7 | 33 | 3 |  |  |  |  | Cn1c(=O)c(OCc2ccc(C(=O)NO)cc2)c(C2CCCCC2)c2ccccc21 | Activity [6]: Non-Toxic; Activity [7]: Non-Toxic; Activity [8]: Non-Toxic; IC50 (NIH3T3): 18 µM; Activity [9]: Non-Toxic; IC50 (Histone deacetylase 8): 1640 nM; Kapp (Histone deacetylase 8; human, 1 h): 1.93 µM
